Converted amounts (≈) assume the structure as drawn.
Experiments:
[1] = test system: Bacillus cereus; test: In vitro antibacterial activity measured as minimum inhibitory concentration was evaluated on Bacillus cereus ATCC 11778 (Bc).; format: functional
Method in brief: (§1)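 Serial 2-fold agar dilution in Mueller Hinton medium, run side by side with reference quinolones. Inoculum 10^5 cfu/mL; compound range 0.007–16 µg/mL.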

[2] = test system: Bacillus subtilis; test: In vitro antibacterial activity measured as minimum inhibitory concentration was evaluated on Bacillus subtilis ATCC 6633(Bs).; format: functional; method in brief: as §1
[3] = test system: Enterobacter cloacae; test: In vitro antibacterial activity measured as minimum inhibitory concentration, was evaluated on Enterobacter cloacae ATCC 23355 (Ecl).; format: functional
[4] = test system: Klebsiella pneumoniae; test: In vitro antibacterial activity measured as minimum inhibitory concentration was evaluated on klebsiella pneumoniae ATCC 10031 (Kp).; format: functional
Method in brief: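 Serial 2-fold agar dilution in Mueller Hinton medium, run side by side with reference quinolones.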

[5] = test system: Pseudomonas aeruginosa; test: In vivo efficacy as ED50 against Pseudomonas aeruginosa HS-116 by oral administration in mice.; format: functional
Method in brief: (§2)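 Mice, 4 groups of 10, infected intraperitoneally with slightly more than the LD100 of the organism. A single oral dose was given immediately after infection, with four doses (one per group) chosen from in vitro activity. Survival was scored after one week. ED50 (total dose, mg/kg, protecting 50%) was interpolated among group survival rates.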

[6] = test system: Staphylococcus aureus; test: In vivo efficacy as ED50 against Staphylococcus aureus HS-93 by oral administration in mice.; format: functional; method in brief: as §2
[7] = test system: Escherichia coli; test: In vivo efficacy as ED50 against Escherichia coli HM-42 by oral administration in mice.; format: functional; method in brief: as §2
[8] = test system: Proteus vulgaris; test: In vitro antibacterial activity measured as minimum inhibitory concentration was evaluated on proteus vulgaris ATCC 8427 (Pv).; format: functional; method in brief: as §1
[9] = test system: Pseudomonas aeruginosa; test: In vitro antibacterial activity measured as minimum inhibitory concentration was evaluated on Pseudomonas aeruginosa ATCC 10145 (Pa).; format: functional; method in brief: as §1
[10] = test system: Staphylococcus aureus; test: In vitro antibacterial activity measured as minimum inhibitory concentration was evaluated on Staphylococcus aureus ATCC 25178 (Sa).; format: functional; method in brief: as §1
[11] = test system: Staphylococcus epidermidis; test: In vitro antibacterial activity measured as minimum inhibitory concentration was evaluated on Staphylococcus epidermidis ATCC 155-1 (Se).; format: functional; method in brief: as §1
[12] = test system: Enterococcus faecalis; test: In vitro antibacterial activity measured as minimum inhibitory concentration was evaluated on Streptococcus faecalis ATCC 10541 (Sf).; format: functional; method in brief: as §1
[13] = test system: Escherichia coli; test: In vitro antibacterial activity measured as minimum inhibitory concentration, was evaluated on Escherichia coli ATCC 23559(Ec).; format: functional; method in brief: as §1
[14] = test system: Morganella morganii; test: In vitro antibacterial activity measured as minimum inhibitory concentration was evaluated on morganella morganii ATCC 8019 (Mm).; format: functional; method in brief: as §1
[15] = mouse, in vivo, po, 50 mg/kg
[16] = Bacillus cereus, ATCC 11778, read-out: MIC
[17] = Bacillus subtilis, ATCC 6633, read-out: MIC
[18] = Enterobacter cloacae, ATCC 23355, read-out: MIC
[19] = Klebsiella pneumoniae, ATCC 10031, read-out: MIC
[20] = Proteus vulgaris, ATCC 8427, read-out: MIC
[21] = Pseudomonas aeruginosa, ATCC 10145, read-out: MIC
[22] = Staphylococcus aureus, ATCC 25178, read-out: MIC
[23] = Staphylococcus epidermidis, ATCC 155-1, read-out: MIC
[24] = Enterococcus faecalis, ATCC 10541, read-out: MIC
[25] = Escherichia coli, ATCC 23559, read-out: MIC
[26] = Morganella morganii, ATCC 8019, read-out: MIC
[27] = Pseudomonas aeruginosa, po, read-out: ED50
[28] = Escherichia coli, po, read-out: ED50
[29] = Staphylococcus aureus, po, read-out: ED50

SMILES	MIC [1, 16]	MIC [2, 17]	MIC [3, 18]	MIC [4, 19]	MIC [8, 20]	MIC [9, 21]	MIC [10, 22]	MIC [11, 23]	MIC [12, 24]	MIC [13, 25]	MIC [14, 26]	AUC [15]	ED50 [5, 27]	ED50 [7, 28]	ED50 [6, 29]	further results
C[C@@H]1[C@@H](N)CN1c1c(F)cc2c(=O)c(C(=O)O)cn(C3CC3)c2c1F (stereo in doubt; 22)																MIC [1]: 0.06 µg/mL (≈ 0.172 µM); MIC [2]: 0.03 µg/mL (≈ 0.0859 µM); MIC [3]: 0.03 µg/mL (≈ 0.0859 µM); MIC [4]: 0.03 µg/mL (≈ 0.0859 µM); ED50 [5]: 22 mg/kg; ED50 [6]: 9 mg/kg; ED50 [7]: 2 mg/kg; MIC [8]: 0.06 µg/mL (≈ 0.172 µM); MIC [9]: 0.25 µg/mL (≈ 0.716 µM); MIC [10]: 0.06 µg/mL (≈ 0.172 µM); MIC [11]: 0.06 µg/mL (≈ 0.172 µM); MIC [12]: 0.25 µg/mL (≈ 0.716 µM); MIC [13]: 0.015 µg/mL (≈ 0.0429 µM); MIC [14]: 0.03 µg/mL (≈ 0.0859 µM)
C[C@@H]1[C@@H](N)CN1c1c(F)cc2c(=O)c(C(=O)O)cn3c2c1OC[C@@H]3C	0.5 µg/mL (≈ 1.44 µM)	0.12 µg/mL (≈ 0.345 µM)	0.25 µg/mL (≈ 0.72 µM)	0.06 µg/mL (≈ 0.173 µM)	0.5 µg/mL (≈ 1.44 µM)	4 µg/mL (≈ 11.5 µM)	0.25 µg/mL (≈ 0.72 µM)	0.25 µg/mL (≈ 0.72 µM)	1 µg/mL (≈ 2.88 µM)	0.25 µg/mL (≈ 0.72 µM)	0.12 µg/mL (≈ 0.345 µM)		53 mg/kg	50 mg/kg	46.1 mg/kg	
C[C@H]1[C@H](N)CN1c1c(F)cc2c(=O)c(C(=O)O)cn(C3CC3)c2c1F (single isomer, unassigned)		0.015 µg/mL (≈ 0.0429 µM)	0.015 µg/mL (≈ 0.0429 µM)	0.015 µg/mL (≈ 0.0429 µM)			0.015 µg/mL (≈ 0.0429 µM)	0.015 µg/mL (≈ 0.0429 µM)		0.015 µg/mL (≈ 0.0429 µM)	0.015 µg/mL (≈ 0.0429 µM)	21800 ng·h/mL	18 mg/kg	1 mg/kg	3.5 mg/kg	
C[C@H]1COc2c(N3CCN(C)CC3)c(F)cc3c(=O)c(C(=O)O)cn1c23.C[C@H]1COc2c(N3CCN(C)CC3)c(F)cc3c(=O)c(C(=O)O)cn1c23.O [LEVOFLOXACIN]	0.25 µg/mL	0.03 µg/mL	0.03 µg/mL	0.03 µg/mL	0.5 µg/mL	0.5 µg/mL	0.25 µg/mL	0.12 µg/mL	0.25 µg/mL		0.03 µg/mL	10200 ng·h/mL	109 mg/kg	5 mg/kg	14 mg/kg	
C[C@H]1[C@H](N)CN1c1cc2c(cc1F)c(=O)c(C(=O)O)cn2C1CC1 (single isomer, unassigned)	0.015 µg/mL (≈ 0.0453 µM)	0.015 µg/mL (≈ 0.0453 µM)	0.015 µg/mL (≈ 0.0453 µM)	0.015 µg/mL (≈ 0.0453 µM)		0.12 µg/mL (≈ 0.362 µM)	0.06 µg/mL (≈ 0.181 µM)	0.06 µg/mL (≈ 0.181 µM)	0.12 µg/mL (≈ 0.362 µM)	0.015 µg/mL (≈ 0.0453 µM)	0.015 µg/mL (≈ 0.0453 µM)	4000 ng·h/mL	100 mg/kg	2.9 mg/kg	17 mg/kg	

The remaining compounds from weak to strong by MIC [2, 17], led by results:

MIC [1, 16]	MIC [2, 17]	MIC [3, 18]	MIC [4, 19]	MIC [8, 20]	MIC [9, 21]	MIC [10, 22]	MIC [11, 23]	MIC [12, 24]	MIC [13, 25]	MIC [14, 26]	AUC [15]	SMILES	ED50 [5, 27]	ED50 [7, 28]	ED50 [6, 29]	further results
0.25 µg/mL (≈ 0.71 µM)	0.06 µg/mL (≈ 0.17 µM)	0.06 µg/mL (≈ 0.17 µM)	0.25 µg/mL (≈ 0.71 µM)	0.25 µg/mL (≈ 0.71 µM)	0.5 µg/mL (≈ 1.42 µM)	0.12 µg/mL (≈ 0.341 µM)	0.25 µg/mL (≈ 0.71 µM)	0.25 µg/mL (≈ 0.71 µM)	0.25 µg/mL (≈ 0.71 µM)	0.06 µg/mL (≈ 0.17 µM)	12500 ng·h/mL	CCn1cc(C(=O)O)c(=O)c2c(N)c(F)c(N3C[C@H](N)[C@H]3C)c(F)c21				
0.12 µg/mL (≈ 0.344 µM)	0.06 µg/mL (≈ 0.172 µM)	0.06 µg/mL (≈ 0.172 µM)			1 µg/mL (≈ 2.86 µM)	0.12 µg/mL (≈ 0.344 µM)	0.12 µg/mL (≈ 0.344 µM)	1 µg/mL (≈ 2.86 µM)	0.06 µg/mL (≈ 0.172 µM)	0.12 µg/mL (≈ 0.344 µM)		C[C@@H]1[C@H](N)CN1c1c(F)cc2c(=O)c(C(=O)O)cn(C3CC3)c2c1F (stereo in doubt; 23)	123 mg/kg	6.2 mg/kg		MIC [4]: 0.12 µg/mL (≈ 0.344 µM); ED50 [6]: 18.6 mg/kg; MIC [8]: 0.25 µg/mL (≈ 0.716 µM)
0.25 µg/mL (≈ 0.752 µM)	0.06 µg/mL (≈ 0.181 µM)	0.12 µg/mL (≈ 0.361 µM)	0.06 µg/mL (≈ 0.181 µM)	0.5 µg/mL (≈ 1.5 µM)	2 µg/mL (≈ 6.02 µM)	0.5 µg/mL (≈ 1.5 µM)	0.25 µg/mL (≈ 0.752 µM)	2 µg/mL (≈ 6.02 µM)	0.12 µg/mL (≈ 0.361 µM)	0.25 µg/mL (≈ 0.752 µM)	22300 ng·h/mL	C[C@@H]1[C@@H](N)CN1c1nc2c(cc1F)c(=O)c(C(=O)O)cn2C1CC1				
0.06 µg/mL (≈ 0.148 µM)	0.015 µg/mL (≈ 0.0371 µM)	0.06 µg/mL (≈ 0.148 µM)	0.015 µg/mL (≈ 0.0371 µM)	0.5 µg/mL (≈ 1.24 µM)	0.5 µg/mL (≈ 1.24 µM)	0.06 µg/mL (≈ 0.148 µM)	0.12 µg/mL (≈ 0.297 µM)	0.5 µg/mL (≈ 1.24 µM)	0.06 µg/mL (≈ 0.148 µM)		38200 ng·h/mL	C[C@H]1[C@H](N)CN1c1nc2c(cc1F)c(=O)c(C(=O)O)cn2-c1ccc(F)cc1F (single isomer, unassigned)	156 mg/kg	4.2 mg/kg	6.6 mg/kg	
